Source: ChEMBL document CHEMBL2151014, “Facile water promoted synthesis of 1,2,3-triazolyl dihydropyrimidine-2-thione hybrids - highly potent antibacterial agents” (2012)
In brackets after ≈: the same amount, converted by molar mass. Activity calls are given as the source filed them. The rule behind the calls is not given here.

Tests used:
Streptococcus pneumoniae = test: Antibacterial activity against Streptococcus pneumoniae after 48 hrs by well diffusion assay; assay type: functional
In short: (§1)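 Clinical isolates identified biochemically; maintained on yeast extract–peptone–NaCl agar, pH 7.2, at 28 ± 2 °C. About 1 mL inoculum mixed into molten nutrient agar and poured. A central 5 mm well was cut and filled with 50 μL of compound in 10% DMSO, filter-sterilized, at various concentrations. 10% DMSO served as control. Inhibition zones were read after 48 h at room temperature.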

Salmonella typhi = test: Antibacterial activity against Salmonella typhi after 48 hrs by well diffusion assay
Pseudomonas aeruginosa = test: Antibacterial activity against Pseudomonas aeruginosa after 48 hrs by well diffusion assay; assay type: functional; in short: as §1
Staphylococcus aureus = test: Antibacterial activity against Staphylococcus aureus after 48 hrs by well diffusion assay; assay type: functional; in short: as §1
[1] = Salmonella enterica subsp. enterica serovar Typhi

Compound | MIC99 (Streptococcus pneumoniae) [µg/mL] | MIC99 (Salmonella typhi; Salmonella enterica) [µg/mL] | MIC99 (Pseudomonas aeruginosa) | MIC99 (Staphylococcus aureus) | MIC99 (Salmonella typhi; [1])
Cc1c(C2=CC(c3ccc(Br)cc3)NC(=S)N2)nnn1Cc1ccccc1 (configuration not stated) | 44 (≈ 99.9 µM) | 120 (≈ 272 µM) | 100 µg/mL (≈ 227 µM) | 95 µg/mL (≈ 216 µM) | 
COc1ccc(C2C=C(c3nnn(Cc4ccccc4)c3C)NC(=S)N2)cc1 (configuration not stated) | 40 (≈ 102 µM) |  | 10 µg/mL (≈ 25.5 µM) | inactive | inactive
Cc1c(C2=CC(c3ccc(F)cc3)NC(=S)N2)nnn1Cc1ccccc1 (configuration not stated) | 100 (≈ 264 µM) |  | 130 µg/mL (≈ 343 µM) | 85 µg/mL (≈ 224 µM) | inactive
COc1ccc(C2C=C(c3nnn(Cc4ccccc4)c3C)NC(=S)N2)c(OC)c1 (configuration not stated) | 42 (≈ 99.6 µM) | 32 (≈ 75.9 µM) | inactive | inactive | 
Cc1c(C2=CC(c3ccc([N+](=O)[O-])cc3)NC(=S)N2)nnn1Cc1ccccc1 (configuration not stated) | 20 (≈ 49.2 µM) | 80 (≈ 197 µM) | 20 µg/mL (≈ 49.2 µM) | 20 µg/mL (≈ 49.2 µM) | 
CN(C)[C@@H]1C(O)=C(C(N)=O)C(=O)[C@@]2(O)C(O)=C3C(=O)c4c(O)cccc4[C@@](C)(O)[C@H]3C[C@@H]12 [TETRACYCLINE] | 20 (≈ 45 µM) | 15 (≈ 33.8 µM) | 10 µg/mL (≈ 22.5 µM) | 10 µg/mL (≈ 22.5 µM) | 

Second part, the compound after the results:

MIC99 (Streptococcus pneumoniae) [µg/mL] | MIC99 (Salmonella typhi; Salmonella enterica) [µg/mL] | MIC99 (Pseudomonas aeruginosa) | MIC99 (Staphylococcus aureus) | MIC99 (Salmonella typhi; [1]) | Compound
19 (≈ 52.6 µM) | 18 (≈ 49.8 µM) | 12 µg/mL (≈ 33.2 µM) | 10 µg/mL (≈ 27.7 µM) |  | Cc1c(C2=CC(c3ccccc3)NC(=S)N2)nnn1Cc1ccccc1 (configuration not stated)
19 (≈ 50.6 µM) | 25 (≈ 66.6 µM) | 18 µg/mL (≈ 47.9 µM) | 37 µg/mL (≈ 98.5 µM) |  | Cc1ccccc1C1C=C(c2nnn(Cc3ccccc3)c2C)NC(=S)N1 (configuration not stated)
16 (≈ 42.6 µM) | 13 (≈ 34.6 µM) | 10 µg/mL (≈ 26.6 µM) | 8 µg/mL (≈ 21.3 µM) |  | Cc1ccc(C2C=C(c3nnn(Cc4ccccc4)c3C)NC(=S)N2)cc1 (configuration not stated)
10 (≈ 25.3 µM) | 20 (≈ 50.5 µM) | 9 µg/mL (≈ 22.7 µM) | 10 µg/mL (≈ 25.3 µM) |  | Cc1c(C2=CC(c3ccc(Cl)cc3)NC(=S)N2)nnn1Cc1ccccc1 (configuration not stated)
33 (≈ 74.9 µM) |  | inactive | inactive | inactive | Cc1c(C2=CC(c3ccccc3Br)NC(=S)N2)nnn1Cc1ccccc1 (configuration not stated)
35 (≈ 79.5 µM) | 90 (≈ 204 µM) | 24 µg/mL (≈ 54.5 µM) | 22 µg/mL (≈ 50 µM) |  | Cc1c(C2=CC(c3cccc(Br)c3)NC(=S)N2)nnn1Cc1ccccc1 (configuration not stated)
25 (≈ 58.1 µM) |  | inactive | 43 µg/mL (≈ 99.9 µM) | inactive | Cc1c(C2=CC(c3ccc(Cl)cc3Cl)NC(=S)N2)nnn1Cc1ccccc1 (configuration not stated)
